The record followed here is ChEMBL document CHEMBL1909561, “Stable and orally bio-available pro-drugs of CPS11” (Bioorg Med Chem Lett, 2011).

Series [1] concerns HUVEC. In words: Antiproliferative activity against human HUVEC at 195 uM after 24 hrs. It counts as cell-based. In outline: (§1)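 HUVECs in M199 with 20% bovine serum and 20 ng/mL bFGF, seeded at 20,000 cells/well onto Matrigel that had gelled 30 min at 37 °C, left to attach overnight. Medium changed to one containing test agent or vehicle (0.5% DMSO) and cultured 24 h at 37 °C, 5% CO₂. Each well photographed and counted.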

In another series the test system is ECV-304. The series is described as follows: (§2) Antiproliferative activity against human ECV304 cells assessed as growth inhibition after 72 hrs by MTT assay. Type of series: cell-based. To be noted: for IC50: Homo sapiens, ECV-304, 72 h; for growth inhibition (GI): human, ecv-304, 72 h. In outline: (§3)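 ECV-304 grown in RPMI 1640 with 10% bovine serum, seeded 6000 cells/well and left to attach overnight at 37 °C, 5% CO₂. Medium then replaced by fresh medium with 1% FBS plus test agent or DMSO vehicle for 72 h. MTT added for a further 4 h, absorbance read at 535 nm. Duplicate wells, three independent repeats.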
In general terms: Formazan colour is commonly taken as a measure of viable cells.

Series [2] in a line: Toxicity in ip dosed nude mouse administered for 2 weeks. Type of series: organism-based. To be noted: in vivo.
Series [3] is described as follows: Stability of the compound after 1 month by HPLC method (reference value: 91.6%). It counts as physicochemical. To be noted: read-out: Stability.
The next series has as its system PC-3. The series is described as follows: Antitumor activity against human PC3 cells in xenograft model. It counts as functional. In general terms: Xenograft models place foreign cells or tissue in a host animal.
Series [4] in a line: Antitumor activity against human Lung cancer cells in metastasis model. It counts as functional, Cancer cell lines.
The test system of series [5] is MX1. The series is described as follows: Antitumor activity against human MX1 cells implanted subcutaneously in mouse at 5 mg/kg, iv administered on day 7 post challenge. It counts as functional. In outline: (§4)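 Mice implanted subcutaneously in the right flank with 1–2 mm³ MX-1 tumor fragments. Dosing began on day 7, at about 200 mm³ tumor size. Five mice per group: vehicle; 65 mg/kg once daily for five consecutive days; or that regimen plus Taxol 5 mg/kg iv once on day 7. Read-outs were tumor growth inhibition rate, survival and body weight.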

A short description of series [6]: Stability of the compound assessed as purity after 2 months by HPLC method (reference value: 98.9%). Conditions: 1461 h. Type of series: physicochemical.
For series [7], the system named is Mus musculus. In words: Toxicity in mouse assessed as mouse survival at 65 mg/kg, ip for 5 days co-administered with taxol at 5 mg/kg, iv on day 7 post challenge. To be noted: in vivo, 120 h. Type of series: organism-based. Put shortly: (§5)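 Mice bearing MX-1 human breast tumour fragments (1–2 mm³, implanted subcutaneously in the right flank), five per group. Treatment began on day 7 after inoculation, at a tumour size of about 200 mm³. Groups received vehicle, test compound at 65 mg/kg once daily for five consecutive days, or the same schedule plus Taxol 5 mg/kg iv once on day 7. Survival and body weight loss were monitored.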

The nature of series [8]: Stability of the compound in aqueous solution after 8 hrs. To be noted: buffer. Type of series: physicochemical. In outline: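 Stability followed in aqueous solution over 8 h.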
Another series relates to Rattus norvegicus. In words: Prodrug activation in IV dosed rat assessed as formation of CPS11. To be noted: in vivo. It counts as organism-based.
Series [9] is described as follows: Bioavailability in intragastrically administered rat. Type of series: ADME, organism-based. Conditions: in vivo, po. Put shortly:
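Single intragastric dose given to rats; oral bioavailability determined.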

In series [10] the test system is Mus musculus. The series is described as follows: Toxicity in mouse assessed as body weight loss at 65 mg/kg, ip for 5 days co-administered with taxol at 5 mg/kg, iv on day 7 post challenge. It counts as organism-based. Conditions: in vivo, 120 h. In outline:
as §5

Series [11] is described as follows: Aqueous solubility of the compound after 8 hrs by UV spectroscopy. Type of series: physicochemical.
The subject of series [12] is MX1. The series is described as follows: Antitumor activity against human MX1 cells xenografted in mouse at 65 mg/kg, ip for 5 days. Type of series: functional, organism-based. Details: dose 65 mg/kg. Put shortly:
as §4

Series [13] has as its system MX1. In words: Potentiation of taxol-induced antitumor activity against human MX1 cells xenografted in mouse at 65 mg/kg, ip for 5 days co-administered with taxol at 5 mg/kg, iv on day 7 post challenge. It counts as functional, organism-based. Put shortly: as §4
Series [14] is described as follows: as §2. Type of series: cell-based, ECV-304. To be noted: human, ECV304 cells; read-out: GI. In outline: as §3
Series [15] concerns HUVEC. In words: Antiproliferative activity against human HUVEC assessed as tube formation at 195 uM after 24 hrs. It counts as cell-based. Put shortly: as §1
The nature of series [16]: Stability of the compound assessed as purity after 2 months by HPLC method (reference value: 99.3%). It counts as physicochemical. Conditions: 1461 h.

Each structure is given as a SMILES string. The source made the active and inactive calls. The calls are words filed in the database; no cut-off is given here.

In turn, `O=C(OCN1C(=O)CCC(N2C(=O)c3ccccc3C2=O)C1=O)c1ccncc1` (stereo not drawn) returned an Activity in the series with HUVEC [1] of 88%. Further, in the series on ECV-304, the IC50 worked out at 180 nM and the “growth inhibition (GI)” value was “Dose-dependent effect”.
In series [2], `O=C1CCC(N2C(=O)c3ccccc3C2=O)C(=O)N1CO` (stereo not drawn) came in with an MTD at 336 h of 100 mg/kg. Moreover, the remaining at 730.5 h in series [3] amounted to 58.9%. For the same compound, the “inhibition (INH)” value in the series on PC-3 stood at 90%; in [4], 87%.
Turning to `CC(=O)O[C@H]1C(=O)[C@@]2(C)[C@H]([C@H](OC(=O)c3ccccc3)[C@]3(O)C[C@H](OC(=O)[C@H](O)[C@@H](NC(=O)c4ccccc4)c4ccccc4)C(C)=C1C3(C)C)[C@]1(OC(C)=O)CO[C@@H]1C[C@@H]2O` [PACLITAXEL], the Activity in the series on MX1 [5] was determined as 33.1%.
On to `O=C(OCN1C(=O)CCC(N2C(=O)c3ccccc3C2=O)C1=O)c1cccnc1.O=S(=O)(O)c1ccccc1` (stereo not drawn), for which the Stability entry in series [6] and in [8] was “Stable” each time. Besides, the Activity entry with Mus musculus [7] is recorded as “Non-toxic”; with Rattus norvegicus it was “Active”; with Mus musculus [10], “Non-toxic”. This compound also yielded a bioavailability in [9] of 60.7%. The same compound came in with a solubility at 8 h in [11] of 840 µg/mL.
In turn, `O=C(OCN1C(=O)CCC(N2C(=O)c3ccccc3C2=O)C1=O)c1cccnc1` (stereo not drawn) [listing 1 of 2 here] returned an Activity in the series with HUVEC [1] of 88%. In the series with ECV-304, the IC50 was determined as 120 nM and the “growth inhibition (GI)” value is recorded as “Dose-dependent effect”.
As for `O=C(OCN1C(=O)CCC(N2C(=O)c3ccccc3C2=O)C1=O)c1cccnc1` (stereo not drawn) [listing 2 of 2 here], the result in the series with MX1 [12] was inactive. Besides, in the series with MX1 [13], the result was Active.
With `O=C1CCC(N2C(=O)c3ccccc3C2=O)C(=O)N1` (stereo not drawn) [THALIDOMIDE], the inhibition at 72 h in series [14] was found to be 40%. In addition, the Activity in the series with HUVEC [15] is reported as 53%.
On to `O=C(OCN1C(=O)CCC(N2C(=O)c3ccccc3C2=O)C1=O)c1ccccn1` (stereo not drawn), for which the Activity in the series on HUVEC [1] is 88%. In addition, in the series with ECV-304, the concentration for half-maximal inhibition (IC50) came to 100 nM and the “growth inhibition (GI)” value is “Dose-dependent effect”.
`Cl.O=C(OCN1C(=O)CCC(N2C(=O)c3ccccc3C2=O)C1=O)c1cccnc1` (stereo not drawn): the Stability entry in series [8] and in [16] was “Stable” throughout. Moreover, the solubility at 8 h in series [11] was 1480 µg/mL.

Usually IC50 stands for the concentration needed to halve the response being measured. As a reminder, the bioavailability is the share of a dose that reaches the circulation, judged against a reference dose that is usually intravenous. Higher therefore signals good availability. As usually defined, the solubility is the concentration that dissolves in the medium under given conditions. Higher therefore signals a readily soluble substance.
